Experimental data reported in ChEMBL document CHEMBL1811814, “Synthesis and evaluation of indole, pyrazole, chromone and pyrimidine based conjugates for tumor growth inhibitory activities--development of highly efficacious cytotoxic agents” (Eur J Med Chem, 2010).

How the values were obtained:
Assay type in all cases: functional
[1] = tested on: MDA-MB-435; experiment: Growth inhibition of human MDA-MB-435 cells assessed tumor cell growth at 10^-5 M; set-up: scale not given: the % may be the effect or the level left
Procedure, shortened: (§1)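 NCI 60-human-tumor-cell-line panel screen. Each compound was tested at a single concentration of 10^-5 M, and percent growth of tumor cells was recorded for each cell line. Growth inhibition was expressed from these percent-growth values.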

[2] = Growth inhibition of human RPMI8266 cells
[3] = tested on: ACHN; experiment: Growth inhibition of human ACHN cells assessed tumor cell growth at 10^-5 M; set-up: scale not given: the % may be the effect or the level left; procedure, shortened: as §1
[4] = tested on: SK-MEL-5; experiment: Growth inhibition of human SK-MEL-5 cells assessed tumor cell growth at 10^-5 M; set-up: scale not given: the % may be the effect or the level left; procedure, shortened: as §1
[5] = tested on: NCI-H460; experiment: Growth inhibition of human NCI-H460 cells
[6] = tested on: NCI-H23; experiment: Growth inhibition of human NCI-H23 cells
[7] = tested on: U-251; experiment: Growth inhibition of human U251 cells assessed tumor cell growth at 10^-5 M; set-up: scale not given: the % may be the effect or the level left
Procedure, shortened: (§2)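 Single-dose screen at 10^-5 M across the 60 human tumor cell line panel, run to NCI standards. The value is the percent growth of each cell line in the presence of compound. Compounds active at this dose moved on to five-concentration testing (10^-4 to 10^-8 M).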

[8] = tested on: M14; experiment: Growth inhibition of human M14 cells
[9] = tested on: SN12C; experiment: Growth inhibition of human SN12C cells assessed tumor cell growth at 10^-5 M; set-up: scale not given: the % may be the effect or the level left; procedure, shortened: as §1
[10] = tested on: SK-MEL-2; experiment: Growth inhibition of human SK-MEL-2 cells assessed tumor cell growth at 10^-5 M; set-up: scale not given: the % may be the effect or the level left; procedure, shortened: as §1
[11] = tested on: MCF7; experiment: Growth inhibition of human MCF7 cells assessed tumor cell growth at 10^-5 M; set-up: scale not given: the % may be the effect or the level left; procedure, shortened: as §1
[12] = tested on: NCI-H522; experiment: Growth inhibition of human NCI-H522 cells assessed tumor cell growth at 10^-5 M; set-up: scale not given: the % may be the effect or the level left; procedure, shortened: as §1
[13] = tested on: EKVX; experiment: Growth inhibition of human EKVX cells
[14] = tested on: BT-549; experiment: Growth inhibition of human BT549 cells
[15] = tested on: HCT-116; experiment: Growth inhibition of human HCT116 cells assessed tumor cell growth at 10^-5 M; set-up: scale not given: the % may be the effect or the level left; procedure, shortened: as §1
[16] = tested on: PC-3; experiment: Growth inhibition of human PC3 cells
[17] = tested on: OVCAR-3; experiment: Growth inhibition of human OVCAR3 cells assessed tumor cell growth at 10^-5 M; set-up: scale not given: the % may be the effect or the level left; procedure, shortened: as §1
[18] = tested on: OVCAR-8; experiment: Growth inhibition of human OVCAR8 cells
[19] = tested on: DU-145; experiment: Growth inhibition of human DU145 cells assessed tumor cell growth at 10^-5 M; set-up: scale not given: the % may be the effect or the level left; procedure, shortened: as §1
[20] = Growth inhibition of human Hs 578T cells
[21] = tested on: NCI-H322M; experiment: Growth inhibition of human NCI-H322M cells assessed tumor cell growth at 10^-5 M; set-up: scale not given: the % may be the effect or the level left; procedure, shortened: as §1
[22] = tested on: 786-0; experiment: Growth inhibition of human 786-0 cells assessed tumor cell growth at 10^-5 M; set-up: scale not given: the % may be the effect or the level left; procedure, shortened: as §1
[23] = tested on: A498; experiment: Growth inhibition of human A498 cells assessed tumor cell growth at 10^-5 M; set-up: scale not given: the % may be the effect or the level left; procedure, shortened: as §1
[24] = tested on: SF-539; experiment: Growth inhibition of human SF539 cells
[25] = tested on: U-251; experiment: Growth inhibition of human U251 cells
[26] = tested on: RXF 393; experiment: Growth inhibition of human RXF393 cells assessed tumor cell growth at 10^-5 M; set-up: scale not given: the % may be the effect or the level left; procedure, shortened: as §1
[27] = tested on: M14; experiment: Growth inhibition of human M14 cells assessed tumor cell growth at 10^-5 M; set-up: scale not given: the % may be the effect or the level left; procedure, shortened: as §1
[28] = tested on: NCI-H522; experiment: Growth inhibition of human NCI-H522 cells
[29] = tested on: SR; experiment: Growth inhibition of human SR cells
[30] = tested on: SF-268; experiment: Growth inhibition of human SF268 cells
[31] = tested on: UACC-257; experiment: Growth inhibition of human UACC257 cells
[32] = Growth inhibition of human […] cells assessed tumor cell growth at 10^-5 M; set-up: scale not given: the % may be the effect or the level left; procedure, shortened: as §1
[33] = tested on: A549; experiment: Growth inhibition of human A549 cells assessed tumor cell growth at 10^-5 M; set-up: scale not given: the % may be the effect or the level left; procedure, shortened: as §1
[34] = tested on: A498; experiment: Growth inhibition of human A498 cells
[35] = tested on: SNB-75; experiment: Growth inhibition of human SNB75 cells assessed tumor cell growth at 10^-5 M; set-up: scale not given: the % may be the effect or the level left; procedure, shortened: as §2
[36] = tested on: ACHN; experiment: Growth inhibition of human ACHN cells
[37] = tested on: COLO 205; experiment: Growth inhibition of human COLO205 cells
[38] = tested on: SNB-19; experiment: Growth inhibition of human SNB19 cells
[39] = tested on: UO-31; experiment: Growth inhibition of human UO31 cells assessed tumor cell growth at 10^-5 M; set-up: scale not given: the % may be the effect or the level left; procedure, shortened: as §2
[40] = tested on: NCI-H226; experiment: Growth inhibition of human NCI-H226 cells
[41] = tested on: NCI-H460; experiment: Growth inhibition of human NCI-H460 cells assessed tumor cell growth at 10^-5 M; set-up: scale not given: the % may be the effect or the level left; procedure, shortened: as §1
[42] = tested on: CCRF-CEM; experiment: Growth inhibition of human CCRF-CEM cells
[43] = tested on: MOLT-4; experiment: Growth inhibition of human MOLT4 cells
[44] = tested on: MDA-MB-231; experiment: Growth inhibition of human MDA-MB-231 cells
[45] = tested on: LOX IMVI; experiment: Growth inhibition of human LOXIMVI cells assessed tumor cell growth at 10^-5 M; set-up: scale not given: the % may be the effect or the level left; procedure, shortened: as §1
[46] = tested on: Malme-3M; experiment: Growth inhibition of human MALME-3M cells
[47] = tested on: SW-620; experiment: Growth inhibition of human SW620 cells assessed tumor cell growth at 10^-5 M; set-up: scale not given: the % may be the effect or the level left; procedure, shortened: as §2
[48] = tested on: RXF 393; experiment: Growth inhibition of human RXF393 cells
[49] = tested on: IGROV-1; experiment: Growth inhibition of human IGROV1 cells assessed tumor cell growth at 10^-5 M; set-up: scale not given: the % may be the effect or the level left; procedure, shortened: as §1
[50] = tested on: LOX IMVI; experiment: Growth inhibition of human LOXIMVI cells
[51] = tested on: HOP-62; experiment: Growth inhibition of human HOP62 cells assessed tumor cell growth at 10^-5 M; set-up: scale not given: the % may be the effect or the level left; procedure, shortened: as §1
[52] = tested on: T47D; experiment: Growth inhibition of human T47D cells
[53] = read-out: LC50 (the source's name)

O=C1Nc2ccccc2/C1=C/c1cn(C(=O)c2c(Cl)cccc2Cl)c2ccccc12
Activity [1]: 85.6% | GI50 [2]: 3.4 µM | CC50 [2, 53]: > 100 µM | Activity [3]: 43.6% | Activity [4]: 63% | GI50 [5]: 1.9 µM | CC50 [5, 53]: 7.9 µM | GI50 [6]: 4.1 µM | LC50 (concentration killing 50% of cells) [6]: 50.1 µM | Activity [7]: 35.8% | GI50 [8]: 2.3 µM | CC50 [8, 53]: 33.8 µM | Activity [9]: 56% | Activity [10]: 39.9% | Activity [11]: 22.9% | Activity [12]: 55.3% | GI50 [13]: 2.8 µM | CC50 [13, 53]: > 100 µM | GI50 [14]: 2.4 µM | CC50 [14, 53]: 37.1 µM | Activity [15]: 26% | GI50 [16]: 2.4 µM | CC50 [16, 53]: > 100 µM | Activity [17]: 43% | GI50 [18]: 4.1 µM | CC50 [18, 53]: > 100 µM | Activity [19]: 59.2% | GI50 [20]: 2.2 µM | CC50 [20, 53]: > 100 µM | Activity [21]: 90.3% | Activity [22]: 57% | Activity [23]: 52.5% | GI50 [24]: 5 µM | CC50 [24, 53]: 66.1 µM | GI50 [25]: 3.4 µM | CC50 [25, 53]: 54.9 µM | Activity [26]: -4.1% | Activity [27]: 66.2% | GI50 [28]: 4.2 µM | LC50 (concentration killing 50% of cells) [28]: 54.9 µM | GI50 [29]: 2.2 µM | CC50 [29, 53]: > 100 µM | GI50 [30]: 2.4 µM | CC50 [30, 53]: 57.5 µM | GI50 [31]: 5 µM | CC50 [31, 53]: 95.4 µM | Activity [32]: 51.8% | Activity [33]: 36.7% | GI50 [34]: 1.2 µM | CC50 [34, 53]: 21.8 µM | Activity [35]: 54.6% | GI50 [36]: 3.1 µM | CC50 [36, 53]: > 100 µM | GI50 [37]: 7.6 µM | LC50 [37]: 54.9 µM | GI50 [38]: 7.2 µM | CC50 [38, 53]: > 100 µM | Activity [39]: 50.7% | GI50 [40]: 7.4 µM | CC50 [40, 53]: 83.1 µM | Activity [41]: 71.1% | GI50 [42]: 0.34 µM | CC50 [42, 53]: > 100 µM | GI50 [43]: 2.8 µM | LC50 [43]: > 100 µM | GI50 [44]: 3.1 µM | CC50 [44, 53]: > 100 µM | Activity [45]: 48.4% | GI50 [46]: 2.6 µM | CC50 [46, 53]: 58.8 µM | Activity [47]: 45.4% | GI50 [48]: 4.1 µM | CC50 [48, 53]: 43.6 µM | Activity [49]: 25.7% | GI50 [50]: 1.6 µM | CC50 [50, 53]: 6.6 µM | Activity [51]: 88.7% | GI50 [52]: 4.1 µM | CC50 [52, 53]: > 100 µM
